How the values were obtained:
human red blood cells [1] = assay: ATP release from red blood cells; assay type: cell-based; conditions: 5 μM peptide, human RBCs, 37 °C, ATPLite kit on supernatant
human red blood cells [2] = assay: micro-RNA mir-16 release from red blood cells; assay type: cell-based; conditions: pH 5.4; 5 μM peptide, human RBCs, 37 °C, mir-16 by stem-loop qPCR on supernatant
[3] = Size-exclusion chromatography, association state in aqueous buffer; assay type: physicochemical; conditions: for apparent molecular weight, SEC: 150 mM NaCl, Superdex 75, 25 °C, 100 μM peptide
[4] = Sedimentation equilibrium analytical ultracentrifugation in aqueous buffer; assay type: physicochemical; conditions: for apparent MW, AUC single-species fit: 150 mM NaCl, 25 °C, 35-50 krpm, global fit; for apparent MW, AUC single-species fit / aggregation state (apparent MW/peptide MW), AUC / –log(Kdissociation), monomer–hexamer equilibrium, AUC: 100 μM peptide; for –log(Kdissociation), monomer–hexamer equilibrium, AUC: error = SD of fit
[5] = Circular dichroism thermal denaturation; assay type: physicochemical; conditions: for [PSPF-EKG] at 50% folded and 300 K: calculated from the CD fit; for Tm of thermal denaturation by CD: reference concentration 4 μM
[6] = AUC self-association in C-14 betaine micelles; assay type: physicochemical; conditions: 8 mM C-14 betaine, pH 7.4 and 5.5, peptide/betaine 1:50, 1:100, 1:200
Procedure, shortened: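 Sedimentation equilibrium run at 25 °C at 35, 40, 45 and 50 krpm. Test compound was dissolved in C-14 betaine micelles in 150 mM NaCl and 50 mM sodium phosphate. D2O was added to match micelle density: 17% at pH 7.4 and 22% at pH 5.5. Data were fitted by single-species and monomer–trimer equilibrium models.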

| Substance | % ATP at 5 μM, RBC lysis assay (human red blood cells [1]; pH 5.4) | % ATP at 5 μM, RBC lysis assay (human red blood cells [1]; pH 7.5) | % miRNA at 5 μM, RBC lysis assay (human red blood cells [2]) | also measured |
| --- | --- | --- | --- | --- |
| WSELAKA LSELAKA LSELAKA LSELAKA [PSPF-EKA] | 3.66 % relative to Triton X-100 controls | 2.02 % relative to Triton X-100 controls | 0.21 % relative to Triton X-100 controls | – |
| WSHLAQG LSHLAQG LSHLAQG LSHLAQG [PSPF-HQG] | – | 5.69 % relative to Triton X-100 controls | 0.64 % relative to Triton X-100 controls | – |
| WSELAKG LSELAKG LSELAKG LSELAKG [PSPF-EKG] | 27.3 % relative to Triton X-100 controls | 3.38 % relative to Triton X-100 controls | – | apparent molecular weight, SEC ([3]; pH 5.5, 50 mM MES): 15 000 Da; apparent molecular weight, SEC ([3]; pH 7.4, 50 mM Tris): 19 000 Da; increase of free energy of the helical bundle as pH decreases from 7.4 to 5.5 ([4]; AUC): 0.7 kcal/mol peptide; association state n suggested by AUC single-species fitting ([4]; pH 5.5): 6; apparent MW, AUC single-species fit ([4]; pH 5.5, 50 mM MES): 16 000 Da; aggregation state (apparent MW/peptide MW), AUC ([4]; pH 5.5): 5.5; –log(Kdissociation), monomer–hexamer equilibrium, AUC ([4]; pH 5.5): 24.8 ± 0.1; association state n suggested by AUC single-species fitting ([4]; pH 7.4): 6; apparent MW, AUC single-species fit ([4]; pH 7.4, 50 mM Tris): 18 000 Da; aggregation state (apparent MW/peptide MW), AUC ([4]; pH 7.4): 6.2; –log(Kdissociation), monomer–hexamer equilibrium, AUC ([4]; pH 7.4): 28.0 ± 0.4; decrease of Tm from pH 7.4 to pH 5.5 ([5]; CD thermal denaturation): 5.6 K; [PSPF-EKG] at 50% folded and 300 K ([5]; pH 5.5): 0.31 µM; Tm of thermal denaturation by CD ([5]; pH 5.5): 333.4 ± 0.1 K; [PSPF-EKG] at 50% folded and 300 K ([5]; pH 7.4): 0.14 µM; Tm of thermal denaturation by CD ([5]; pH 7.4): 339.0 ± 0.1 K; self-association in detergent micelles [6]: weakly associates in detergent micelles |
| WSDLAQA LSDLAQA LSDLAQA LSDLAQA [PSPF-DQA] | – | 3.81 % relative to Triton X-100 controls | – | – |
| WSHLAQA LSHLAQA LSHLAQA LSHLAQA [PSPF-HQA] | – | 6.17 % relative to Triton X-100 controls | 1.43 % relative to Triton X-100 controls | – |
| WSELAQG LSELAQG LSELAQG LSELAQG [PSPF-EQG] | 9.52 % relative to Triton X-100 controls | 3.36 % relative to Triton X-100 controls | 2.64 % relative to Triton X-100 controls | – |
| WSHLAKG LSHLAKG LSHLAKG LSHLAKG [PSPF-HKG] | – | 32.1 % relative to Triton X-100 controls | 0.44 % relative to Triton X-100 controls | – |
| WSELAQA LSELAQA LSELAQA LSELAQA [PSPF-EQA] | 3.61 % relative to Triton X-100 controls | 3.69 % relative to Triton X-100 controls | 0.02 % relative to Triton X-100 controls | – |
| WSHLAKA LSHLAKA LSHLAKA LSHLAKA [PSPF-HKA] | 5.7 % relative to Triton X-100 controls | 0.93 % relative to Triton X-100 controls | 0.02 % relative to Triton X-100 controls | – |
| WSDLAKG LSDLAKG LSDLAKG LSDLAKG [PSPF-DKG] | 24.1 % relative to Triton X-100 controls | 7.54 % relative to Triton X-100 controls | 7.47 % relative to Triton X-100 controls | aggregation state n (apparent MW fold over single peptide MW), SEC ([3]; pH 5.5): only a poorly defined peak; apparent MW, AUC single-species fit ([4]; pH 5.5, 50 mM MES): 24 000 Da; association state n suggested by AUC single-species fitting ([4]; pH 7.4): 6; apparent MW, AUC single-species fit ([4]; pH 7.4, 50 mM Tris): 17 000 Da; aggregation state (apparent MW/peptide MW), AUC ([4]; pH 7.4): 6.0; –log(Kdissociation), monomer–hexamer equilibrium, AUC ([4]; pH 7.4): 28.7 ± 0.4 |
| WSDLAQG LSDLAQG LSDLAQG LSDLAQG [PSPF-DQG] | 8.61 % relative to Triton X-100 controls | 3.21 % relative to Triton X-100 controls | 0.16 % relative to Triton X-100 controls | – |
| WSDLAKA LSDLAKA LSDLAKA LSDLAKA [PSPF-DKA] | 5.79 % relative to Triton X-100 controls | 4.64 % relative to Triton X-100 controls | 0.79 % relative to Triton X-100 controls | – |

— publication PMC4843813 (ACS chemical biology, 2015)
